Measurements as given in ChEMBL document CHEMBL1123146, “Design, synthesis, and evaluation of omega-iodovinyl- and omega-iodoalkyl-substituted methyl-branched long-chain fatty acids” (J Med Chem, 1985).

What was measured:
[1] = test system: Rattus norvegicus; assay: Concentration was measured in heart tissue of unfasted Fischer 344 rats administered intravenously after 60 minute (radiolabeled with [125I]-; type: ADME, organism-based; conditions: in vivo, iv, 1 h
Procedure, shortened: (§1)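 Female Fischer 344 rats, 10-12 weeks old, 170-200 g, with food and water ad libitum. The 125I-fatty acid was taken up in ethanol, added dropwise to stirred 6% BSA at ~40 °C (final ethanol 10%), filtered, and given as 0.5 mL via lateral tail vein under ether anesthesia. Rats were killed by cervical fracture; blood was taken by cardiac puncture. Organs were rinsed, blotted, weighed and gamma-counted against injectate standards to give %ID/g. Five rats per time point.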

[2] = test system: Rattus norvegicus; assay: (§2) Concentration was measured in tissue of unfasted Fischer 344 rats administered intravenously after 60 minute (radiolabeled with [123I]-; type: ADME, organism-based; conditions: in vivo, iv, 1 h
[3] = test system: Rattus norvegicus; assay: Concentration was measured in heart tissue of unfasted Fischer 344 rats administered intravenously after 30 minute (radiolabeled with [123I]-; type: ADME, organism-based; conditions: in vivo, iv, 0.5 h
[4] = test system: Rattus norvegicus; assay: Concentration was measured in thyroid tissue of unfasted Fischer 344 rats administered intravenously after 30 minute (radiolabeled with [125I]-; type: ADME, organism-based, Thyroid gland; conditions: in vivo, iv, 0.5 h, in the assay text read “fasted” for “unfasted”
[5] = test system: Rattus norvegicus; assay: Concentration was measured in blood tissue of unfasted Fischer 344 rats administered intravenously after 60 minute (radiolabeled with [123I]-; type: ADME, organism-based; conditions: in vivo, iv, 1 h
[6] = test system: Rattus norvegicus; assay: Concentration was measured in heart tissue of unfasted Fischer 344 rats, administered intravenous, after 5 minute (radiolabeled with [125I]-; type: ADME, organism-based; conditions: in vivo, 5 min; procedure, shortened: as §1
[7] = test system: Rattus norvegicus; assay: Concentration was measured in blood tissue of unfasted Fischer 344 rats administered intravenously after 4 hr (radiolabeled with [125I]-; type: ADME, organism-based; conditions: in vivo, iv
[8] = test system: Rattus norvegicus; assay: Concentration was measured in blood tissue of unfasted Fischer 344 rats administered intravenously after 5 minute (radiolabeled with [123I]-; type: ADME, organism-based; conditions: in vivo, iv, 5 min
[9] = test system: Rattus norvegicus; assay: Concentration was measured in liver tissue of fasted Fischer 344 rats administered intravenously after 4 hr (radiolabeled with [125I]-; conditions: in vivo, iv
[10] = test system: Rattus norvegicus; assay: Concentration was measured in liver tissue of unfasted Fischer 344 rats administered intravenously after 5 minute (radiolabeled with [123I]-; type: ADME, organism-based; conditions: in vivo, iv, 5 min
[11] = test system: Rattus norvegicus; assay: Concentration was measured in lungs tissue of unfasted Fischer 344 rats administered intravenously after 30 minute (radiolabeled with [125I]-; type: ADME, organism-based, Lung; conditions: in vivo, iv, 0.5 h; procedure, shortened: as §1
[12] = test system: Rattus norvegicus; assay: Concentration was measured in tissue of unfasted Fischer 344 rats administered intravenously after 60 minute (radiolabeled with [125I]-; type: ADME, organism-based; conditions: in vivo, iv, 1 h
Procedure, shortened: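 Female Fischer 344 rats, 10–12 weeks old (170–200 g), with food and water ad libitum, five per time point. The radioiodinated fatty acid was dissolved in ethanol, added to 6% BSA at ~40 °C (final 10% ethanol), filtered, and injected into a lateral tail vein (0.5 mL) under ether anesthesia. Blood was taken by cardiac puncture; organs were rinsed, blotted, weighed and gamma-counted against injectate standards. Output is % injected dose/g.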

[13] = test system: Rattus norvegicus; assay: Concentration was measured in mean heart/blood tissue of fasted Fischer 344 rats administered intravenously after 60 minute (radiolabeled with [125I]-; conditions: in vivo, iv, 1 h
[14] = test system: Rattus norvegicus; assay: Concentration was measured in blood tissue of unfasted Fischer 344 rats administered intravenously after 5 minute (radiolabeled with [125I]-; type: ADME, organism-based; conditions: in vivo, iv, 5 min; procedure, shortened: as §1
[15] = test system: Rattus norvegicus; assay: Concentration was measured in blood tissue of unfasted Fischer 344 rats administered intravenously after 60 minute (radiolabeled with [125I]-; type: ADME, organism-based; conditions: in vivo, iv, 1 h; procedure, shortened: as §1
[16] = test system: Rattus norvegicus; assay: Concentration was measured in lungs tissue of unfasted Fischer 344 rats administered intravenously after 5 minute (radiolabeled with [123I]-; type: ADME, organism-based, Lung; conditions: in vivo, iv, 5 min
[17] = test system: Rattus norvegicus; assay: Concentration was measured in lungs tissue of unfasted Fischer 344 rats administered intravenously after 30 minute (radiolabeled with [123I]-; type: ADME, organism-based, Lung; conditions: in vivo, iv, 0.5 h
[18] = test system: Rattus norvegicus; assay: Concentration was measured in heart tissue of unfasted Fischer 344 rats administered intravenously after 30 minutes (radiolabeled with [125I]-; type: ADME, organism-based; conditions: in vivo, iv, 0.5 h; procedure, shortened: as §1
[19] = test system: Rattus norvegicus; assay: Concentration was measured in lungs tissue of unfasted Fischer 344 rats administered intravenously after 60 minute (radiolabeled with [123I]-; type: ADME, organism-based, Lung; conditions: in vivo, iv, 1 h
[20] = test system: Rattus norvegicus; assay: Concentration was measured in blood tissue of unfasted Fischer 344 rats administered intravenously after 30 minute (radiolabeled with [125I]-; type: ADME, organism-based; conditions: in vivo, iv, 0.5 h, in the assay text read “fasted” for “unfasted”
[21] = test system: Rattus norvegicus; assay: Concentration was measured in lungs tissue of unfasted Fischer 344 rats administered intravenously after 60 minute (radiolabeled with [125I]-; type: ADME, organism-based, Lung; conditions: in vivo, iv, 1 h; procedure, shortened: as §1
[22] = test system: Rattus norvegicus; assay: Concentration was measured in heart tissue of unfasted Fischer 344 rats administered intravenously after 4 hr (radiolabeled with [123I]-; type: ADME, organism-based; conditions: in vivo, iv
[23] = test system: Rattus norvegicus; assay: Concentration was measured in kidney tissue of unfasted Fischer 344 rats administered intravenously after 5 minute (radiolabeled with [125I]-; type: ADME, organism-based; conditions: in vivo, iv, 5 min; procedure, shortened: as §1
[24] = test system: Rattus norvegicus; assay: Concentration was measured in kidney tissue of unfasted Fischer 344 rats administered intravenously after 5 minute (radiolabeled with [123I]-; type: ADME, organism-based; conditions: in vivo, iv, 5 min
[25] = test system: Rattus norvegicus; assay: Concentration was measured in lungs tissue of unfasted Fischer 344 rats administered intravenously after 4 hr (radiolabeled with [125I]-; type: ADME, organism-based, Lung; conditions: in vivo, iv
[26] = test system: Rattus norvegicus; assay: as §2; type: ADME, organism-based; conditions: in vivo, iv, 1 h; remark: listed apart in the source
[27] = test system: Rattus norvegicus; assay: Concentration was measured in thyroid tissue of unfasted Fischer 344 rats administered intravenously after 4 hr (radiolabeled with [125I]-; type: ADME, organism-based, Thyroid gland; conditions: in vivo, iv
[28] = test system: Rattus norvegicus; assay: Concentration was measured in heart tissue of unfasted Fischer 344 rats administered intravenously after 4 hr (radiolabeled with [125I]-; type: ADME, organism-based; conditions: in vivo, iv
[29] = test system: Rattus norvegicus; assay: Concentration was measured in mean heart/blood tissue of fasted Fischer 344 rats administered intravenously after 5 minute (radiolabeled with [123I]-; conditions: in vivo, iv, 5 min
[30] = test system: Rattus norvegicus; assay: Concentration was measured in mean heart/blood tissue of unfasted Fischer 344 rats administered intravenously after 4 hr (radiolabeled with [125I]-; type: ADME, organism-based; conditions: other tissue, iv
[31] = test system: Rattus norvegicus; assay: Concentration was measured in kidney tissue of unfasted Fischer 344 rats administered intravenously after 4 hr (radiolabeled with [123I]-; type: ADME, organism-based; conditions: in vivo, iv
[32] = test system: Rattus norvegicus; assay: Concentration was measured in kidney tissue of unfasted Fischer 344 rats administered intravenously after 30 minute (radiolabeled with [123I]-; type: ADME, organism-based; conditions: in vivo, iv, 0.5 h
[33] = test system: Rattus norvegicus; assay: Concentration was measured in thyroid tissue of unfasted Fischer 344 rats administered intravenously after 5 minute (radiolabeled with [123I]-; type: ADME, organism-based, Thyroid gland; conditions: in vivo, iv, 5 min
[34] = test system: Rattus norvegicus; assay: Concentration was measured in blood tissue of unfasted Fischer 344 rats administered intravenously after 4 hr (radiolabeled with [123I]-; type: ADME, organism-based; conditions: in vivo, iv
[35] = test system: Rattus norvegicus; assay: Concentration was measured in mean heart/blood tissue of fasted Fischer 344 rats administered intravenously after 5 minute (radiolabeled with [125I]-; conditions: in vivo, iv, 5 min
[36] = test system: Rattus norvegicus; assay: Concentration was measured in heart tissue of unfasted Fischer 344 rats administered intravenously after 5 minute (radiolabeled with [123I]-; type: ADME, organism-based; conditions: in vivo, iv, 5 min
[37] = test system: Rattus norvegicus; assay: Concentration was measured in blood tissue of unfasted Fischer 344 rats administered intravenously after 30 minute (radiolabeled with [123I]-; type: ADME, organism-based; conditions: in vivo, iv, 0.5 h
[38] = test system: Rattus norvegicus; assay: Concentration was measured in kidney tissue of unfasted Fischer 344 rats administered intravenously after 30 minute (radiolabeled with [125I]-; type: ADME, organism-based; conditions: in vivo, iv, 0.5 h; procedure, shortened: as §1
[39] = test system: Rattus norvegicus; assay: Concentration was measured in liver tissue of unfasted Fischer 344 rats administered intravenously after 5 minute (radiolabeled with [125I]-; type: ADME, organism-based; conditions: in vivo, iv, 5 min; procedure, shortened: as §1
[40] = test system: Rattus norvegicus; assay: Concentration was measured in heart tissue of unfasted Fischer 344 rats administered intravenously after 60 minute (radiolabeled with [123I]-; type: ADME, organism-based; conditions: in vivo, iv, 1 h
[41] = test system: Rattus norvegicus; assay: Concentration was measured in kidney tissue of unfasted Fischer 344 rats administered intravenously after 60 minute (radiolabeled with [123I]-; type: ADME, organism-based; conditions: in vivo, iv, 1 h

CC(CCCCCCCCCCCCCC/C=C/I)CC(=O)O.O=C(O)CCCCCCCCCCCCCCCC/C=C/I (stereo unspecified)
Distribution [1]: 2.56% | Distribution [2]: 102% | Distribution [3]: 1.19% | Distribution [4]: 48.5% | Distribution [5]: 0.64% | Distribution [6]: 4.89% | Distribution [7]: 0.53% | Distribution [8]: 0.74% | Distribution [9]: 1.11% | Distribution [10]: 4.87% | Distribution [11]: 0.96% | Distribution [12]: 2.94% | Distribution [13]: 4.1% | Distribution [14]: 0.91% | Distribution [15]: 0.63% | Distribution [16]: 1.54% | Distribution [17]: 1.32% | Distribution [18]: 3.32% | Distribution [19]: 1.21% | Distribution [20]: 0.77% | Distribution [21]: 0.89% | Distribution [22]: 0.59% | Distribution [23]: 1.06% | Distribution [24]: 1.12% | Distribution [25]: 0.81% | Distribution [26]: 2.62% | Distribution [27]: 364% | Distribution [28]: 1.38% | Distribution [29]: 4.8% | Distribution [30]: 2.6% | Distribution [31]: 0.95% | Distribution [32]: 1.03% | Distribution [33]: 22.5% | Distribution [34]: 0.61% | Distribution [35]: 5.4% | Distribution [36]: 3.52% | Distribution [37]: 0.74% | Distribution [38]: 0.91% | Distribution [39]: 6.48% | Distribution [40]: 0.78% | Distribution [41]: 0.96%
